Data published in ChEMBL document CHEMBL1138477, “8-(4-Methoxyphenyl)pyrazolo[1,5-a]-1,3,5-triazines: selective and centrally active corticotropin-releasing factor receptor-1 (CRF1) antagonists” (J Med Chem, 2009).
Calls of active or inactive are those of the source.

Experiments:
[1] = Clearance in Beagle dog at 5 mg/kg, iv; type: ADME, organism-based, Canis lupus familiaris; parameters: dose 5 mg/kg, route intravenous; settings: in vivo
In short: (§1)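 Male beagle dogs (8.0-11.0 kg) dosed iv or po (5 mg/kg oral suspension in 0.5% methylcellulose with 1% Tween-80); plasma sampled 0.25-24 h; liquid-liquid extraction with hexane/ether, LC/MS/MS, quantitation limit 1 ng/mL (2.42 nM); noncompartmental parameters as free base.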

[2] = Volume of distribution at steady state in Beagle dog at 5 mg/kg, iv; type: ADME, organism-based, Canis lupus familiaris; parameters: dose 5 mg/kg, route intravenous; settings: in vivo, read-out: Vdss
In short: (§2)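 Male beagle dogs (8.0-11.0 kg) dosed intravenously. Plasma sampled at 0.25, 0.5, 1, 2, 4, 6, 8, 12 and 24 h after dosing. Liquid–liquid extraction in hexane/ether, then LC/MS/MS assay (quantitation limit 1 ng/mL). Concentrations expressed as free base. Parameters obtained by noncompartmental analysis as for rat. Mean ± SD.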

[3] = Tmax in Beagle dog at 5 mg/kg, po; type: ADME, organism-based, Canis lupus familiaris; parameters: dose 5 mg/kg, route oral; settings: in vivo; in short: as §1
[4] = Clearance in Beagle dog at 1 mg/kg, iv; type: ADME, organism-based, Canis lupus familiaris; parameters: dose 1 mg/kg, route intravenous; settings: in vivo; in short: as §1
[5] = Volume of distribution at steady state in Beagle dog at 1 mg/kg, iv; type: ADME, organism-based, Canis lupus familiaris; parameters: dose 1 mg/kg, route intravenous; settings: in vivo, read-out: Vdss; in short: as §2
[6] = Elimination half life in Beagle dog at 1 mg/kg, iv; type: ADME, organism-based, Canis lupus familiaris; parameters: dose 1 mg/kg, route intravenous; settings: in vivo, read-out: beta t1/2 (converted); in short: as §1
[7] = Cmax in Beagle dog at 20 mg/kg, po; type: ADME, organism-based, Canis lupus familiaris; parameters: dose 20 mg/kg, route oral; settings: in vivo
[8] = Tmax in Beagle dog at 20 mg/kg, po; type: ADME, organism-based, Canis lupus familiaris; parameters: dose 20 mg/kg, route oral; settings: in vivo
[9] = Oral bioavailability in Beagle dog at 20 mg/kg; type: ADME, organism-based, Canis lupus familiaris; settings: in vivo
Rattus norvegicus [10] = experiment: Anxiolytic-like activity in Sprague-Dawley rat assessed as increase in time spent in open arms at 30 mg/kg, po measured after 1 hr by elevated plus maze test; type: functional, organism-based; parameters: dose 30 mg/kg
In short: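 Group-housed male Sprague-Dawley rats (180-300 g) dosed po in 0.25% Methocel 1 h before elevated plus maze; arm entry defined as all four paws in arm; percent time in open arms scored; test doses 1.0, 3.0, 10, 30 mg/kg; positive control at 18 mg/kg; n = 13-15/dose; mean ± SEM, ANOVA then Fisher's LSD.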

Rattus norvegicus [11] = experiment: Anxiolytic-like activity in Sprague-Dawley rat assessed as decrease in latency to exit dark chamber at 10 mg/kg, po measured after 1 hr by defensive withdrawal test relative to control; type: functional; parameters: scale not given: the % may be the effect or the level left
In short: (§3)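 Male Sprague-Dawley rats (180-300 g), individually housed; open field with cylindrical dark chamber; oral dosing in 0.25% Methocel 1 h before a 15 min session scored blind via video; latency to place all four paws in open field recorded, maximum 900 s; test doses 1.0, 3.0, 10, 30 mg/kg; positive control at 10 mg/kg; n = 12/dose; Kruskal-Wallis then Mann-Whitney U.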

Rattus norvegicus [12] = experiment: Anxiolytic-like activity in Sprague-Dawley rat assessed as decrease in latency to exit dark chamber at 3 mg/kg, po measured after 1 hr by defensive withdrawal test relative to control; type: functional; parameters: scale not given: the % may be the effect or the level left; in short: as §3
Rattus norvegicus [13] = experiment: Anxiolytic-like activity in Sprague-Dawley rat assessed as decrease in latency to exit dark chamber at 30 mg/kg, po measured after 1 hr by defensive withdrawal test relative to control; type: functional; parameters: scale not given: the % may be the effect or the level left; in short: as §3
Rattus norvegicus [14] = experiment: Ex vivo receptor occupancy of CRF1 receptor in Sprague-Dawley rat brain at 0.3 mg/kg, po by [125I]sauvagine binding and autoradiography relative to control; type: functional
In short: (§4)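 Sprague-Dawley rats dosed po at 0.3, 1, 3, 10, 30 mg/kg in the defensive-withdrawal vehicle and protocol; brains removed, sectioned, frozen at -80 °C, then ex vivo binding gave occupancy relative to vehicle-treated rats; mean ± SEM.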

Rattus norvegicus [15] = experiment: Ex vivo receptor occupancy of CRF1 receptor in Sprague-Dawley rat brain at 1 mg/kg, po by [125I]sauvagine binding and autoradiography relative to control; type: functional; in short: as §4
Rattus norvegicus [16] = experiment: Ex vivo receptor occupancy of CRF1 receptor in Sprague-Dawley rat brain at 3 mg/kg, po by [125I]sauvagine binding and autoradiography relative to control; type: functional; in short: as §4
Rattus norvegicus [17] = experiment: Ex vivo receptor occupancy of CRF1 receptor in Sprague-Dawley rat brain at 10 mg/kg, po by [125I]sauvagine binding and autoradiography relative to control; type: functional; in short: as §4
Rattus norvegicus [18] = experiment: Ex vivo receptor occupancy of CRF1 receptor in Sprague-Dawley rat brain at 30 mg/kg, po by [125I]sauvagine binding and autoradiography relative to control; type: functional; in short: as §4
Rattus norvegicus [19] = experiment: Toxicity in Sprague-Dawley rat assessed as total distance traveled at 30 mg/kg, po after 1 hr by open-field locomotor activity test; type: organism-based; parameters: dose 30 mg/kg, route oral; settings: in vivo
In short: (§5)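 Male Sprague-Dawley rats received a single oral gavage dose of 30 mg/kg (free base weight) in 0.5% methocel–Tween-80 (99:1) or vehicle alone. Behaviour was assessed 1 h postdose, as time on the rotorod in seconds for the rotorod test and total distance travelled in cm for open-field locomotor activity. Values are mean ± SEM, n = 8 per group.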

Rattus norvegicus [20] = experiment: Toxicity in Sprague-Dawley rat assessed as time spent on rotarod at 30 mg/kg, po after 1 hr by rotarod test; type: organism-based; parameters: dose 30 mg/kg, route oral; settings: in vivo; in short: as §5
[21] = Volume of distribution at steady state in female Sprague-Dawley CD rat at 1 mg/kg, iv; type: ADME, organism-based; parameters: dose 1 mg/kg, route intravenous; settings: in vivo, read-out: Vdss
In short: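 Female Sprague-Dawley CD rats (n = 3) given a single 1 mg/kg iv bolus (free base) in 20% ethanol/physiological saline (apparent pH 3.4). Jugular vein blood taken into EDTA from predose to 32 h. Plasma assayed by solid-phase extraction and LC/MS with an internal standard (range 5–5000 nM). Noncompartmental analysis; mean ± SD.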

[22] = Clearance in male Sprague-Dawley CD rat at 1 mg/kg, iv; type: ADME, organism-based; parameters: dose 1 mg/kg, route intravenous; settings: in vivo
In short: (§6)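 Sprague-Dawley CD rats: 1 mg/kg iv bolus in 20% ethanol/saline (apparent pH 3.4) to 3 males and 3 females; 5 mg/kg po in 0.5% methylcellulose with 1% Tween-80 to 3 males. Jugular blood into EDTA, predose to 32 h. Free base quantified by LC/MS after solid-phase extraction (range 5-5000 nM); noncompartmental analysis; F relative to iv.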

[23] = Clearance in female Sprague-Dawley CD rat at 1 mg/kg, iv; type: ADME, organism-based; parameters: dose 1 mg/kg, route intravenous; settings: in vivo; in short: as §6
[24] = Elimination half life in male Sprague-Dawley CD rat at 1 mg/kg, iv; type: ADME, organism-based; parameters: dose 1 mg/kg, route intravenous; settings: in vivo, read-out: beta t1/2 (converted); in short: as §6
[25] = Elimination half life in female Sprague-Dawley CD rat at 1 mg/kg, iv; type: ADME, organism-based; parameters: dose 1 mg/kg, route intravenous; settings: in vivo, read-out: beta t1/2 (converted); in short: as §6
[26] = Tmax in male Sprague-Dawley CD rat at 5 mg/kg, po; type: ADME, organism-based; parameters: dose 5 mg/kg, route oral; settings: in vivo; in short: as §6
[27] = Oral bioavailability in male Sprague-Dawley CD rat at 5 mg/kg relative to 1 mg/kg, iv dose; type: ADME, organism-based; settings: in vivo; in short: as §6
Rattus norvegicus [28] = experiment: Hepatic blood flow in iv dosed male Sprague-Dawley CD rat; type: ADME, organism-based, Liver; settings: in vivo
Rattus norvegicus [29] = experiment: Hepatic blood flow in iv dosed female Sprague-Dawley CD rat; type: ADME, organism-based, Liver; settings: in vivo
Rattus norvegicus [30] = experiment: Ex vivo receptor occupancy of CRF1 receptor in po dosed Sprague-Dawley rat brain by [125I]sauvagine binding and autoradiography relative to control; type: functional; settings: read-out: MED; in short: as §4

## COCCN(CCOC)c1nc(C)nc2c(-c3cc(C)c(OC)cc3C)c(C)nn12
[1]
  clearance: 11 mL/min/kg
[2]
  Vd: 23.7 L/kg
[3]
  Tmax: 0.8 h

## CC[C@@H](C)Nc1nc(C)nc2c(-c3c(C)cc(OC)cc3OC)c(C)nn12
[4]
  clearance: 10 mL/min/kg
[5]
  Vd: 14.8 L/kg
[6]
  half-life: 33.3 h
[7]
  Cmax: 1940 nM
[8]
  Tmax: 4 h
[9]
  bioavailability: 4.7%

## COCCN(CCOC)c1nc(C)nc2c(-c3ccc(OC)cc3C)c(C)nn12
[1]
  clearance: 20 mL/min/kg
[2]
  Vd: 18.4 L/kg
[3]
  Tmax: 0.5 h
Rattus norvegicus [10]
  Activity: Active
Rattus norvegicus [11]
  Activity: 73%
Rattus norvegicus [12]
  Activity: 62%
Rattus norvegicus [13]
  Activity: 59%
Rattus norvegicus [14]
  Activity: 12%
Rattus norvegicus [15]
  Activity: 17%
Rattus norvegicus [16]
  Activity: 48%
Rattus norvegicus [17]
  Activity: 60%
Rattus norvegicus [18]
  Activity: 82%
Rattus norvegicus [19]
  Activity: 4986 cm
Rattus norvegicus [20]
  Time: 158 s
[21]
  Vd: 12.2 L/kg
[22]
  clearance: 20 mL/min/kg
[23]
  clearance: 14.5 mL/min/kg
[24]
  half-life: 9.7 h
[25]
  half-life: 11.9 h
[26]
  Tmax: 0.5 h
[27]
  bioavailability: 51%
Rattus norvegicus [28]
  QH: 55 mL/min/kg
Rattus norvegicus [29]
  QH: 55 mL/min/kg
Rattus norvegicus [30]
  minimal effective dose: 3 mg/kg
